Test results reported in ChEMBL document CHEMBL2331329, “Synthesis and biological evaluation of 2-(alkoxycarbonyl)-3-anilinobenzo[b]thiophenes and thieno[2,3-b]pyridines as new potent anticancer agents” (J Med Chem, 2013).
The source made the active and inactive calls. No cut-off for these calls is given here.

Legend:
[1] = Cytotoxicity against human SEM cells after 72 hrs by MTT assay; type: functional, cell-based
Method in brief: (§1)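 Cells plated at 8 × 10^3 per well, 18 h at 37 °C, 5% CO2, then fresh medium with graded compound concentrations (DMSO ≤0.25%) for 72 h. Jurkat, SEM, HL-60 grown in RPMI-1640; A549, HeLa, HT-29, MCF-7 in DMEM; 10% FBS with penicillin/streptomycin. MTT viability read-out; IC50 vs 0.25% DMSO controls; mean ± SE of at least three independent experiments.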

HeLa [2] = assay: Cytotoxicity against human HeLa cells after 72 hrs by MTT assay; type: functional, cell-based
HT-29 [3] = assay: Cytotoxicity against human HT-29 cells after 72 hrs by MTT assay; type: functional, cell-based; settings: HT-29, 72 h
Jurkat [4] = assay: Cytotoxicity against human Jurkat cells after 72 hrs by MTT assay; type: functional, cell-based; method in brief: as §1
MCF7 = assay: Cytotoxicity against human MCF7 cells after 72 hrs by MTT assay; type: functional, cell-based; settings: MCF7, 72 h
A549 [5] = assay: Cytotoxicity against human A549 cells after 72 hrs by MTT assay; type: functional, cell-based; settings: A549, 72 h
HL-60 = assay: Cytotoxicity against human HL60 cells after 72 hrs by MTT assay; type: functional, cell-based; settings: HL-60, 72 h
[6] = Cytotoxicity against human A549-T12 cells after 72 hrs by MTT assay; type: functional, cell-based; settings: A549, 72 h
Method in brief: (§2)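 Mean ± SE of at least three independent experiments. Resistance ratio = IC50 in resistant line/IC50 in nonresistant line.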

HeLa [7] = assay: Induction of apoptosis in human HeLa cells assessed as ROS production at 10 to 100 nM after 24 to 48 hrs by HE staining-based flow cytometry relative to control; type: functional, cell-based
Method in brief: (§3)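 HeLa cells treated 24 or 48 h, then stained with H2-DCFDA or hydroethidine. ROS read by flow cytometry against untreated control. Mean ± SEM of three independent experiments.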

HeLa [8] = assay: Induction of apoptosis in human HeLa cells assessed as early apoptotic cells at 10 to 100 nM by annexin V-FITC and propidium iodide staining-based flow cytometry; type: functional, cell-based; settings: TDE = time-dependent effect
Method in brief: (§4)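 HeLa cells treated 24 or 48 h, then co-labelled with annexin-V–FITC and propidium iodide. Flow cytometry with 488 nm excitation and emission at 525 nm (FITC) and 585 nm (PI); early apoptotic cells counted as annexin-V+/PI−. Mean ± SEM of three independent experiments.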

HeLa [9] = assay: Cell cycle arrest in human HeLa cells assessed as accumulation at G2/M phase at >20 nM after 24 hrs by propidium iodide staining-based flow cytometry; type: functional
Method in brief: (§5)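 Jurkat, HT-29 and HeLa cells in exponential growth (5 × 10^5 cells) treated 24 h at a range of concentrations. Fixed in ice-cold 70% ethanol, lysed with buffer containing RNase A and 0.1% Triton X-100, stained with propidium iodide. DNA content read by flow cytometry and the percentage of cells per cycle phase derived from DNA histograms.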

Jurkat [10] = assay: Cell cycle arrest in human Jurkat cells assessed as accumulation at G2/M phase at 20 nM after 24 hrs by propidium iodide staining-based flow cytometry; type: functional; method in brief: as §5
[11] = Inhibition of bovine brain tubulin polymerization after 20 mins by turbidimetric analysis; design: species or system Bos taurus
Method in brief: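 Bovine brain tubulin (10 μM) preincubated with varying compound concentrations in glutamate buffer at 30 °C, chilled to 0 °C, 0.4 mM GTP added, then warmed to 30 °C in a recording spectrophotometer.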

Jurkat [12] = assay: Cell cycle arrest in human Jurkat cells assessed as accumulation at G2/M phase at >20 nM after 24 hrs by propidium iodide staining-based flow cytometry; type: functional; method in brief: as §5
CCRF-CEM [13] = assay: Resistance index, ratio of IC50 for human CEM/VBL100 cells to IC50 for human CEM cells; type: functional
Method in brief: (§6)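 MTT viability test: 8 × 10^3 cells per well settled 18 h at 37 °C, 5% CO2, then given fresh medium with compound (from 10 mM DMSO stocks, final DMSO ≤0.25%) for 72 h. […] CEMVbl-100 is a vinblastine-selected P-gp line; LoVoDoxo is grown in Ham's F12 with 0.1 μg/mL doxorubicin. Resistance index = resistant IC50/parental IC50.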

HeLa [14] = assay: Cell cycle arrest in human HeLa cells assessed as accumulation at G2/M phase after 24 hrs by propidium iodide staining-based flow cytometry; type: functional; method in brief: as §5
Bos taurus [15] = species on record: Bos taurus; assay: Displacement of [3H]colchicine from bovine brain tubulin at 1 uM after 20 mins by turbidimetric analysis
[16] = Cytotoxicity against human LoVo/DX cells after 72 hrs by MTT assay; type: functional, cell-based; method in brief: as §6
Jurkat [17] = assay: Cell cycle arrest in human Jurkat cells assessed as accumulation at G2/M phase after 24 hrs by propidium iodide staining-based flow cytometry; type: functional; method in brief: as §5
Bos taurus [18] = species on record: Bos taurus; assay: Displacement of [3H]colchicine from bovine brain tubulin at 5 uM after 20 mins by turbidimetric analysis
HeLa [19] = assay: Induction of apoptosis in human HeLa cells assessed as early apoptotic cells after 24 to 48 hrs by annexin V-FITC/Propidium iodide staining-based flow cytometry; type: functional, cell-based; method in brief: as §4
HeLa [20] = assay: Induction of apoptosis in human HeLa cells assessed as mitochondrial membrane depolarization after 24 to 48 hrs by JC-1 staining; type: functional, cell-based
Method in brief: (§7)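 HeLa cells treated 24 or 48 h, then stained with the potentiometric dye JC-1. Proportion of cells with depolarised mitochondria read by flow cytometry. Mean ± SEM of three independent experiments.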

LoVo [21] = assay: Cytotoxicity against human LoVo cells after 72 hrs by MTT assay; type: functional, cell-based; method in brief: as §6
HeLa [22] = assay: Induction of apoptosis in human HeLa cells assessed as mitochondrial membrane depolarization at 10 to 100 nM by JC-1 staining; type: functional, cell-based; settings: TDE = time-dependent effect; method in brief: as §7
[23] = Cytotoxicity against human CEM/VBL100 cells after 72 hrs by MTT assay; type: functional, cell-based; settings: CEM/VBL100, 72 h; method in brief: as §6
HeLa [24] = assay: Cell cycle arrest in human HeLa cells assessed as accumulation at G2/M phase at 20 nM after 24 hrs by propidium iodide staining-based flow cytometry; type: functional; method in brief: as §5
PBL = assay: Cytotoxicity against human PHA-stimulated PBL cells after 72 hrs by MTT assay; type: cell-based
Method in brief: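 Peripheral blood lymphocytes from healthy donors isolated on a Lymphoprep gradient and rested overnight in RPMI-1640 with 10% FBS. Nonadherent cells at 5 × 10^5 cells/mL, with 2.5 μg/mL PHA for proliferating cultures or without it for resting ones. Compound exposure 72 h, viability by MTT. Mean ± SEM of three experiments.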

HT-29 [25] = assay: Cell cycle arrest in human HT-29 cells assessed as accumulation at G2/M phase at >20 nM after 24 hrs by propidium iodide staining-based flow cytometry; type: functional; method in brief: as §5
CCRF-CEM [26] = assay: Cytotoxicity against human CEM cells after 72 hrs by MTT assay; type: functional, cell-based; method in brief: as §6
HeLa [27] = assay: Induction of apoptosis in human HeLa cells assessed as ROS production at 10 to 100 nM after 24 to 48 hrs by H2-DCFDA staining-based flow cytometry relative to control; type: functional, cell-based; method in brief: as §3
HT-29 [28] = assay: Cell cycle arrest in human HT-29 cells assessed as accumulation at G2/M phase after 24 hrs by propidium iodide staining-based flow cytometry; type: functional; method in brief: as §5
HT-29 [29] = assay: Cell cycle arrest in human HT-29 cells assessed as accumulation at G2/M phase at 20 nM after 24 hrs by propidium iodide staining-based flow cytometry; type: functional; method in brief: as §5
A549 [30] = assay: Resistance index, ratio of IC50 for human A549-T12 cells to IC50 for human A549 cells; type: functional; method in brief: as §2
LoVo [31] = assay: Resistance index, ratio of IC50 for human LoVo/DX cells to IC50 for human LoVo cells; type: functional; method in brief: as §6

In the case of COC(=O)c1sc2cccc(C)c2c1Nc1cc(OC)c(OC)c(OC)c1, the IC50 [1] is reported as 2500 nM, the IC50 (HeLa [2]) is reported as 1300 nM and the IC50 (HT-29 [3]) is reported as 1020 nM. It also gave an IC50 (Jurkat [4]) of 6710 nM, an IC50 (MCF7) of 8190 nM and an IC50 (A549 [5]) of 4580 nM. For the same compound, the IC50 (HL-60) was 3380 nM.

CC(=O)O[C@H]1C(=O)[C@@]2(C)[C@H]([C@H](OC(=O)c3ccccc3)[C@]3(O)C[C@H](OC(=O)[C@H](O)[C@@H](NC(=O)c4ccccc4)c4ccccc4)C(C)=C1C3(C)C)[C@]1(OC(C)=O)CO[C@@H]1C[C@@H]2O [PACLITAXEL] gave an IC50 [6] of 92.3 nM.

COc1ccc(/C=C\c2cc(OC)c(OC)c(OC)c2)cc1O [COMBRETASTATIN A4] showed an IC50 [1] of 5 nM.

COC(=O)c1sc2ccc(C)cc2c1Nc1cc(OC)c(OC)c(OC)c1 showed an IC50 [1] of 185 nM, an IC50 (HeLa [2]) of 398 nM and an IC50 (HT-29 [3]) of 299 nM. The IC50 (Jurkat [4]) was 727 nM, the IC50 (MCF7) was 540 nM and the IC50 (A549 [5]) was 2810 nM. For the same compound, the IC50 (HL-60) was 4720 nM.

In the case of COC(=O)c1sc2nc(C)ccc2c1Nc1cc(OC)c(OC)c(OC)c1, the Activity (HeLa [7]) is reported as “Active”, the Activity (HeLa [8]) is reported as “tde” and the Activity (HeLa [9]) is reported as greater than 80%. The IC50 [1] was 0.5 nM, the Activity (Jurkat [10]) was “Active” and the IC50 [11] was 700 nM. For the same compound, the Activity (Jurkat [12]) was greater than 80%, the “Ratio IC50” value (CCRF-CEM [13]) was 1.5 and the Activity (HeLa [14]) was “Dose-dependent effect”. For the same compound, the inhibition (Bos taurus [15]) was 78%, the IC50 [16] was 0.5 nM and the IC50 (HeLa [2]) was 0.18 nM. The IC50 [6] was 19.5 nM, the Activity (Jurkat [17]) was “Dose-dependent effect” and the inhibition (Bos taurus [18]) was 95%. The Activity (HeLa [19]) was “Dose-dependent effect”, the Activity (HeLa [20]) was “Dose-dependent effect” and the IC50 (LoVo [21]) was 1.9 nM. The IC50 (HT-29 [3]) was 0.35 nM, the Activity (HeLa [22]) was “tde” and the IC50 [23] was 4.2 nM. For the same compound, the Activity (HeLa [24]) was “Active”, the IC50 (PBL) was 3400 nM and the IC50 (Jurkat [4]) was 0.6 nM. The Activity (HT-29 [25]) was greater than 80%, the IC50 (CCRF-CEM [26]) was 2.8 nM and the IC50 (MCF7) was 0.53 nM. For the same compound, the Activity (HeLa [27]) was “Active”, the Activity (HT-29 [28]) was “Dose-dependent effect” and the Activity (HT-29 [29]) was “Active”. For the same compound, the “Ratio IC50” value (A549 [30]) was 1.2, the IC50 (A549 [5]) was 16.2 nM and the “Ratio IC50” value (LoVo [31]) was 0.3. The IC50 (HL-60) was 0.4 nM.

In the case of COC(=O)c1sc2c(OC)cccc2c1Nc1cc(OC)c(OC)c(OC)c1, the IC50 [1] is reported as 2.3 nM, the IC50 [11] is reported as 760 nM and the inhibition (Bos taurus [15]) is reported as 54%. It also gave an IC50 (HeLa [2]) of 3.5 nM, an inhibition (Bos taurus [18]) of 76% and an IC50 (HT-29 [3]) of 14.9 nM. It also gave an IC50 (Jurkat [4]) of 56.5 nM, an IC50 (MCF7) of 95 nM and an IC50 (A549 [5]) of 33 nM. For the same compound, the IC50 (HL-60) was 25.6 nM.

Work on CCOC(=O)c1sc2cccc(C)c2c1Nc1cc(OC)c(OC)c(OC)c1 yielded an IC50 [1] of 1930 nM, an IC50 (HeLa [2]) of 2520 nM and an IC50 (HT-29 [3]) of 3610 nM. It also gave an IC50 (Jurkat [4]) of 5670 nM, an IC50 (MCF7) of 4150 nM and an IC50 (A549 [5]) of 6250 nM. It also gave an IC50 (HL-60) of 7380 nM.

COC(=O)c1sc2ncccc2c1Nc1cc(OC)c(OC)c(OC)c1 showed an IC50 [1] of 348 nM, an IC50 (HT-29 [3]) of 542 nM and an IC50 (Jurkat [4]) of 1110 nM. It also gave an IC50 (MCF7) of 2640 nM, an IC50 (A549 [5]) of 3850 nM and an IC50 (HL-60) of 2920 nM.

In the case of COC(=O)c1sc2c(C)cccc2c1Nc1cc(OC)c(OC)c(OC)c1, the IC50 [1] is reported as 1630 nM, the IC50 (HeLa [2]) is reported as 1730 nM and the IC50 (HT-29 [3]) is reported as 552 nM. The IC50 (MCF7) was 4550 nM, the IC50 (A549 [5]) was 3930 nM and the IC50 (HL-60) was 4270 nM.
